The text below walks through data of ChEMBL document CHEMBL1152984, “Design, synthesis, and structure-activity relationships of benzophenone-based tetraamides as novel antibacterial agents” (J Med Chem, 2009).

The subject of data set [1] is Nucleic Acid. The experiment in a line: Binding affinity to DNA AT hairpin (5'-CGAAAAACAAAAAGTTTTTCG- 3') oligonucleotide by ethidium bromide displacement assay. The format is nucleic-acid assay. In a few lines: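 DNA binding: ethidium bromide (4.0 μM) and AT hairpin (8.0 μM) in 0.1 M Tris-HCl with 25 mM NaCl, pH 7.0, were titrated with compound. Fluorescence (ex 545, em 595 nm) was read after 5 min and corrected for volume. K = K_EB[E]/[agent], where [agent] is the concentration that lowers fluorescence by 50%.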

The test system of data set [2] is Staphylococcus aureus. The experiment in a line: Antibacterial activity against vancomycin-resistant Staphylococcus aureus. In kind it is functional.
Data set [3] relates to Staphylococcus aureus. The experiment in a line: Antibacterial activity against methicillin-resistant Staphylococcus aureus. In kind it is functional.
Data set [4] relates to Staphylococcus aureus. The experiment in a line: Antibacterial activity against Staphylococcus aureus ATCC 29213 assessed as inhibition of DNA synthesis at 8 times MIC treated 5 mins before [3H]thymidine challenge measured after 30 mins by [3H]thymidine incorporation assay. In kind it is functional, organism-based. In a few lines: (§1)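 Cells were added to triplicate wells with compound (0.25-4.0 μg/mL), with 5% DMSO as the no-drug control; protein-synthesis reactions used M9 minimal medium. After 5 min at room temperature, 0.5-1.0 μCi of [3H]thymidine, uridine, N-acetylglucosamine or leucine was added. Reactions ran 15-30 min (60 min for cell wall). Cold-TCA precipitates were filtered, washed and scintillation-counted.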

For data set [5], the system named is Staphylococcus aureus. The data set can be described thus: Antibacterial activity against Staphylococcus aureus ATCC 29213 assessed as inhibition of lipid synthesis at 8 times MIC treated 5 mins before [3H]glycerol challenge measured after 60 mins by [3H]glycerol incorporation assay. The format is functional, organism-based. Summed up: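 S. aureus at early exponential phase, 0.1 mL cells in triplicate tubes with agent (0.25-4.0 μg/mL) or cerulenin control. Pre-incubated 5 min at room temperature before adding [3H]glycerol at 0.5 μCi. After centrifugation, the organic phase was dried and counted by liquid scintillation.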

Data set [6] relates to Staphylococcus aureus. The experiment in a line: Antibacterial activity against glycopeptide-intermediate Staphylococcus aureus. The format is functional.
The test system of data set [7] is Enterococcus. The data set can be described thus: Antibacterial activity against vancomycin-resistant Enterococcus. The format is functional.
Data set [8] relates to Escherichia coli. The data set can be described thus: Antibacterial activity against Escherichia coli. The format is functional.
In data set [9] the test system is CHO. The experiment in a line: Cytotoxicity against CHO cells assessed as cell viability at 25 to 100 times MIC after 24 hrs by MTS assay. The format is cell-based, Cricetulus griseus. Particulars: chinese hamster. In a few lines: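 CHO cells in RPMI-1640 were seeded at 5000 cells/well, allowed to attach overnight, then exposed to 25, 50 and 100 mg/L for 24 h. MTS was added for 120 min and absorbance read at 505 nm. Results are % versus untreated controls (with or without 5% DMSO), from at least three experiments.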

Data set [10] has as its system Staphylococcus aureus. The experiment in a line: Antibacterial activity against Staphylococcus aureus ATCC 29213 assessed as inhibition of DNA synthesis at 0.5 to 8 times MIC treated 5 mins before [3H]thymidine challenge measured after 30 mins by [3H]thymidine incorporation assay. The format is functional, organism-based. Summed up: as §1
For orientation: Dividing cells build labelled thymidine or BrdU into new DNA.

The subject of data set [11] is Staphylococcus aureus. The data set can be described thus: Antibacterial activity against Staphylococcus aureus ATCC 29213 assessed as inhibition of RNA synthesis at 0.5 to 8 times MIC treated 5 mins before [3H]uridine challenge measured after 30 mins by [3H]uridine incorporation assay. In kind it is functional, organism-based. In a few lines:
as §1

Data set [12] has as its system Staphylococcus aureus. The data set can be described thus: Antibacterial activity against Staphylococcus aureus ATCC 29213 assessed as inhibition of protein synthesis at 0.5 to 8 times MIC treated 5 mins before [3H]leucine challenge measured after 30 mins by [3H]leucine incorporation assay. The format is functional, organism-based. Summed up: as §1
In data set [13] the test system is Staphylococcus aureus. The experiment in a line: Antibacterial activity against Staphylococcus aureus ATCC 29213 assessed as inhibition of cell wall synthesis at 0.5 to 8 times MIC treated 5 mins before [3H]N-acetylglucosamine challenge measured after 30 mins by [3H]N-acetylglucosamine incorporation assay. The format is functional, organism-based.
For data set [14], the system named is Staphylococcus aureus. The data set can be described thus: Antibacterial activity against Staphylococcus aureus ATCC 29213 assessed as inhibition of lipid synthesis at 0.5 to 8 times MIC treated 5 mins before [3H]glycerol challenge measured after 60 mins by [3H]glycerol incorporation assay. In kind it is functional, organism-based. In a few lines:
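Lipid synthesis: early-exponential S. aureus was mixed in triplicate with compound (0.25-4.0 μg/mL) or cerulenin. After 5 min at room temperature, [3H]glycerol (0.5 μCi) was added. Mixtures were centrifuged, and the organic phase was dried and counted by liquid scintillation.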

The test system of data set [15] is Staphylococcus aureus. The experiment in a line: Antibacterial activity against Staphylococcus aureus assessed as depolarization at 4 mg/L measured for 60 mins by fluorescence spectrophotometer relative to nisin. The format is functional, organism-based. Summed up: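 Cells were loaded with 0.4 μM diSC3(5) for 1 h at 37 °C, then KCl was added. After compound addition in a stirred cuvette at 37 °C, fluorescence (ex 622, em 670 nm) was followed for 60 min. Cells plus dye gave the background; the change was expressed as % of the nisin control (100%).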

Data set [16] relates to Nucleic Acid. The data set can be described thus: Binding affinity to Staphylococcus aureus DNA at 25 to 200 ug/mL by Hoescht dye competition assay. The format is nucleic-acid assay. Summed up: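 Compounds at 25, 50, 100, 150 and 200 mg/L were added in triplicate, and the drop in emission at 461 nm was measured against Hoechst-stained untreated cells.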
In data set [17] the test system is Nucleic Acid. The data set can be described thus: Binding affinity to Escherichia coli DNA at 25 to 200 ug/mL by Hoescht dye competition assay. In kind it is nucleic-acid assay.

SMILES strings stand for the structures. ≈ marks a conversion by molar mass, not a printed value. Calls of active or inactive are those of the source. The rule behind the calls is not given here.

Compound `Cn1cc(NC(=O)c2ccc(C(=O)c3ccccc3)cc2)cc1C(=O)NCCN1CCCCC1` showed a Ka in data set [1] of 0.227 ×10⁶ /M.

`Cn1cc(NC(=O)c2ccc(C(O)c3ccc(C(=O)Nc4cc(C(=O)NCCN5CCCC5)n(C)c4)cc3)cc2)cc1C(=O)NCCN1CCCC1`: the minimum inhibitory concentration (MIC) in data set [2] and in [3] was > 32 µg/mL in each case. In [1], the Ka was 0.175 ×10⁶ /M.

With `O=C(O)c1cn(C2CC2)c2cc(N3CCNCC3)c(F)cc2c1=O`, the result in data set [4] was Active.

On to `Cn1cc(NC(=O)c2ccccc2)cc1C(=O)NCCN1CCCCC1`, for which the MIC in [2] and in data set [3] was > 32 µg/mL in each case. The compound further had a Ka in data set [1] of 0.173 ×10⁶ /M.

For the compound `C/C=C/C/C=C/CCC(=O)[C@H]1O[C@H]1C(N)=O`, in data set [5], the outcome was Active.

Turning to `Cn1cc(NC(=O)c2ccc(C(=O)c3ccc(C(=O)Nc4cc(C(=O)NCCN5CCCCC5)n(C)c4)cc3)cc2)cc1C(=O)NCCN1CCCCC1`, the MIC – broadly, the lowest concentration that inhibits growth of the organism – in data set [6] worked out at 0.5 µg/mL (≈ 0.68 µM); in data set [2] it was 1 µg/mL (≈ 1.36 µM); in data set [3], 0.5 µg/mL (≈ 0.68 µM); in data set [7] it was 4 µg/mL (≈ 5.44 µM); in data set [8], 16 µg/mL (≈ 21.8 µM). For the same compound, the Ka in data set [1] came to 0.931 ×10⁶ /M. Moreover, the Activity result in [9] was “Not Active”. Further, the outcome in [10], in data set [11], in [12], in [13] and in data set [14] was inactive. For the same compound, in data set [15], the result was Active.

`Cn1cc(NC(=O)c2ccc(Cc3ccc(C(=O)Nc4cc(C(=O)NCCN5CCCCC5)n(C)c4)cc3)cc2)cc1C(=O)NCCN1CCCCC1`: the MIC in data set [2] and in [3] was > 32 µg/mL throughout. This compound returned a Ka in data set [1] of 0.0238 ×10⁶ /M.

Consider `Cn1cc(NC(=O)CCCCCCCCCCCC(=O)Nc2cc(C(=O)NCCN3CCCCC3)n(C)c2)cc1C(=O)NCCN1CCCCC1`, for which the MIC in data set [2] and in [3] was > 32 µg/mL in each case. This compound also returned a Ka in data set [1] of 0.0125 ×10⁶ /M.

As for `CN(C)c1ccc(NC(=O)c2cc(NC(=O)c3ccc(C(=O)c4ccc(C(=O)Nc5cc(C(=O)Nc6ccc(N(C)C)cc6)n(C)c5)cc4)cc3)cn2C)cc1`, the minimal inhibitory concentration (MIC) in [2] and in data set [3] was > 32 µg/mL throughout. In data set [1], this compound returned a Ka of 0.391 ×10⁶ /M.

As to `CN1CCN(CCCNC(=O)c2cc(NC(=O)c3ccc(C(=O)c4ccc(C(=O)Nc5cc(C(=O)NCCCN6CCN(C)CC6)n(C)c5)cc4)cc3)cn2C)CC1`, the MIC in data set [2] and in data set [3] was > 32 µg/mL each time. This compound came in with a Ka in data set [1] of 0.108 ×10⁶ /M. Also, the result in data set [16] and in data set [17] was inactive.

Regarding `Cn1cc(NC(=O)c2ccc(C(=O)c3ccc(C(=O)Nc4cn(C)c(C(=O)NCCN5CCOCC5)n4)cc3)cc2)nc1C(=O)NCCN1CCOCC1`, the MIC in [2] and in data set [3] was > 32 µg/mL in each case.

On to `Cn1cc(NC(=O)c2ccc(Cc3ccc(C(=O)Nc4cc(C(=O)NCCN5CCCC5)n(C)c4)cc3)cc2)cc1C(=O)NCCN1CCCC1`, for which the MIC in [2] and in data set [3] was > 32 µg/mL in each case. In data set [1], this compound had a Ka of 0.154 ×10⁶ /M.
